Screening data as filed in PubChem BioAssay.
Shown are actives, neighbours in structure and some others; about 3% of the full set was active somewhere.
TRPC4 PAM: TRPC4 (mouse) allosteric potentiation. Q9QUQ5. HEK293 TRPC4beta/mu-opioid, DAMGO EC20, Fluo-4 Ca2+ flux; active compounds read high. B-score at 10 µM. 310,000 tested, 0.42% active. AID 2227;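 active = B-score of calcium response area above 5 SD of library B-scores, with initial fluorescence ratio within 5 SD of library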;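 note: B-score of integrated fluorescence ratio over time as area under calcium response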
TRPC4 inh: TRPC4 (mouse) channel inhibition. HEK293 TRPC4beta/mu-opioid, DAMGO-evoked Fluo4 calcium flux; active compounds read low. 300,000 tested, 0.39% active. B-score at 10 µM;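 active = B-score over 3 SD under the library average, no early fluorescence shift, positive overall ratio signal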
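Material: HEK293 cells with stable TRPC4beta plus mu-opioid receptor expression; probe or stimulus: DAMGO in two steps, submaximal then maximal; technique: Fluo4 calcium fluorescence by kinetic imaging, 5 s 1 Hz baseline; measure: integrated fluorescence ratio relative to baseline, converted to per-well B score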
TRPC4 agonist: opens the mouse TRPC4 cation channel; B-score at 10 µM; 310,000 tested, 0.49% active; HEK293 TRPC4beta/mu-opioid, Fluo4 calcium fluorescence; active compounds read high; AID 2237;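 active = B-score above 5 SD of library B-scores, and initial fluorescence ratio not above library mean plus 5 SD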;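 note: positive B-score marks a calcium rise read as TRPC4 activation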
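system = HEK293 cells stably co-expressing mouse TRPC4beta and mu-opioid receptor | schedule = Fluo4 dye loading 45 min at room temperature, 110 s recording | measure = B-scored integrated calcium fluorescence ratio | signal = Fluo4 calcium-sensitive dye fluorescence, kinetic, 1 Hz baseline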
TRPC6 activator: activators of mouse TRPC6 channel | 310,000 tested, 0.13% active | Q61143 | B-score at 10 µM | HEK293-TRPC6 membrane potential dye fluorescence; active compounds read high;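 active = B-score of the integrated fluorescence ratio above library mean plus 3 SD, and starting fluorescence ratio within library mean plus 5 SD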;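 note: higher score means more depolarization so channel activation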
Kir21 block: inhibitors of mouse Kir2.1 inward-rectifier potassium channel | HEK293-Kir2.1, FluxOR thallium flux fluorescence; active compounds read low | 310,000 tested, 0.85% active | AID 1672 | B-score at 10 µM;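 active = fluorescence ratio B-score at or below minus 3 SD of library scores, with starting-brightness B-score within 2 SD, cut at about -4.2 in these data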;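 note: channel flux triggered by added potassium and thallium sulfate stimulus; B-score of peak minus minimum fluorescence over baseline after thallium stimulus; more negative B-score means stronger Kir2.1 block with less thallium influx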
Target sequence (P35561 whole entry, looked up): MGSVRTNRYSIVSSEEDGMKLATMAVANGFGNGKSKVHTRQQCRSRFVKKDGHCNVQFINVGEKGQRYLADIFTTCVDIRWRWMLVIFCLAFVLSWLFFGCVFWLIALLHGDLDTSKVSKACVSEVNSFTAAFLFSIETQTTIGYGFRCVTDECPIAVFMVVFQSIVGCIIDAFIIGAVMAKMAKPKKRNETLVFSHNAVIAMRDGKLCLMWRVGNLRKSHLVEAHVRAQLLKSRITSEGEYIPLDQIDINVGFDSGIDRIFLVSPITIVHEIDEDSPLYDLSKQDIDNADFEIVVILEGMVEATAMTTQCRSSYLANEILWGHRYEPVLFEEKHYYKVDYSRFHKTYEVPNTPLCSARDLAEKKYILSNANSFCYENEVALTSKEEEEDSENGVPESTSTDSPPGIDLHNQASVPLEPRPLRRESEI
TRPC6 inh: inhibitors of mouse TRPC6 channel; HEK293-TRPC6, membrane potential dye, ACh-evoked depolarization; active compounds read low; B-score at 10 µM; 310,000 tested, 1.1% active;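 active = B-score under library mean minus 3 SD, initial fluorescence not abnormally high, positive integrated signal ratio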;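 note: B-score derived from integrated fluorescence ratio over the kinetic read; more negative B-score means stronger inhibition of depolarization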
The depositor's hits bear a star.

Results for O=C(CN(Cc1cccs1)C(=O)CNS(=O)(=O)c1ccc(Cl)cc1)NCC1CCCO1 (stereo unspecified) ?
TRPC4 PAM: inactive; TRPC4 inh: inactive; TRPC4 agonist: inactive; TRPC6 activator: inactive; Kir21 block: -0.04; TRPC6 inh: inactive

What do the screens show for `CCOC(=O)C1(CCOc2ccccc2)CCN(Cc2ccc(OC)c(O)c2)CC1`?
TRPC4 PAM: inactive; TRPC4 inh: inactive; TRPC4 agonist: 84*; TRPC6 activator: inactive; Kir21 block: -1.1; TRPC6 inh: inactive

What do the screens show for `c1ccc(-c2cc3c(N4CCCC4)ncnc3s2)cc1`?
TRPC4 PAM: inactive; TRPC4 inh: inactive; TRPC4 agonist: inactive; TRPC6 activator: inactive; Kir21 block: -1.5; TRPC6 inh: inactive

Results for N#C/C(=C\c1cccc(O)c1)C(=O)N1CCCCC1 ?
TRPC4 PAM: inactive; TRPC4 inh: inactive; TRPC4 agonist: inactive; TRPC6 activator: inactive; Kir21 block: 1.7; TRPC6 inh: inactive

How did OCc1nc2ccccc2n1CCOc1ccccc1 do in these assays?
TRPC4 PAM: inactive; TRPC4 inh: -6*; TRPC4 agonist: inactive; TRPC6 activator: inactive; Kir21 block: 0.52; TRPC6 inh: inactive

What do the screens show for `O=[N+]([O-])c1ccc(NC(=S)N2CCc3ccccc3C2)cc1`?
TRPC4 PAM: inactive; TRPC4 inh: -6*; TRPC4 agonist: inactive; TRPC6 activator: inactive; Kir21 block: -0.7; TRPC6 inh: inactive

Results for Cc1ccc(COc2ccc(/C=N/O)cc2)cc1 ?
TRPC4 PAM: inactive; TRPC4 inh: inactive; TRPC4 agonist: inactive; TRPC6 activator: inactive; Kir21 block: -1.5; TRPC6 inh: inactive

What do the screens show for `S=C(Nc1cccnc1)N1CCN(c2ccccc2Cl)CC1`?
TRPC4 PAM: inactive; TRPC4 inh: inactive; TRPC4 agonist: inactive; TRPC6 activator: inactive; Kir21 block: 1.1; TRPC6 inh: inactive

Results for CCCCN(CC)CCCNC(=O)CC1Oc2ccccc2NC1=O (stereo unspecified) ?
TRPC4 PAM: inactive; TRPC4 inh: inactive; TRPC4 agonist: 56*; TRPC6 activator: inactive; Kir21 block: 0.29; TRPC6 inh: inactive

How did CCN(Cc1ccncc1)C(=S)Nc1ccccc1 do in these assays?
TRPC4 PAM: inactive; TRPC4 inh: inactive; TRPC4 agonist: inactive; TRPC6 activator: inactive; Kir21 block: 0.58; TRPC6 inh: inactive

Results for COc1ccc(-c2cc(C(=O)Nc3cc(C)on3)c3ccccc3n2)c(OC)c1 ?
TRPC4 PAM: inactive; TRPC4 inh: inactive; TRPC4 agonist: inactive; TRPC6 activator: inactive; Kir21 block: -0.68; TRPC6 inh: inactive

How did CCCC(=O)c1ccc(N2CCN(C(=O)c3ccccc3Br)CC2)c(F)c1 do in these assays?
TRPC4 PAM: 11*; TRPC4 inh: inactive; TRPC4 agonist: inactive; TRPC6 activator: inactive; Kir21 block: -0.26; TRPC6 inh: inactive

Results for CCn1c(SCC(=O)N2CCCc3ccccc32)nc2cccnc21 ?
TRPC4 PAM: inactive; TRPC4 inh: inactive; TRPC4 agonist: inactive; TRPC6 activator: inactive; Kir21 block: -4.9*; TRPC6 inh: inactive

What do the screens show for `Cc1ccc(S(=O)(=O)N2CCC(=O)N(CCOCc3cccc(Cl)c3)CC2)cc1`?
TRPC4 PAM: inactive; TRPC4 inh: inactive; TRPC4 agonist: inactive; TRPC6 activator: inactive; Kir21 block: -5.5*; TRPC6 inh: inactive

Results for CC(=O)Nc1ccc(OS(=O)(=O)c2c(C)cc(C)cc2C)cc1 ?
TRPC4 PAM: inactive; TRPC4 inh: inactive; TRPC4 agonist: inactive; TRPC6 activator: inactive; Kir21 block: 0.98; TRPC6 inh: inactive

How did CCOC(=O)c1cn(Cc2ccccc2)c(C(=O)OC(C)(C)C)c1O do in these assays?
TRPC4 PAM: inactive; TRPC4 inh: inactive; TRPC4 agonist: 107*; TRPC6 activator: inactive; Kir21 block: -0.58; TRPC6 inh: inactive

What do the screens show for `CCOC(=O)c1c(-n2c(C)cc(C=O)c2C)sc2c1CCCC2`?
TRPC4 PAM: inactive; TRPC4 inh: inactive; TRPC4 agonist: inactive; TRPC6 activator: inactive; Kir21 block: -4.6*; TRPC6 inh: inactive

What do the screens show for `S=C(NCCc1ccccn1)Nc1ccccc1`?
TRPC4 PAM: inactive; TRPC4 inh: inactive; TRPC4 agonist: inactive; TRPC6 activator: inactive; Kir21 block: 0.64; TRPC6 inh: inactive

What do the screens show for `COc1ccc(Br)cc1CN1CCC(N2CCCC2)CC1`?
TRPC4 PAM: 17*; TRPC4 inh: inactive; TRPC4 agonist: inactive; TRPC6 activator: inactive; Kir21 block: 0.01; TRPC6 inh: inactive

What do the screens show for `O=S(=O)(NCCc1cn2ccccc2n1)c1ccc(-c2ccccc2)cc1`?
TRPC4 PAM: inactive; TRPC4 inh: inactive; TRPC4 agonist: inactive; TRPC6 activator: inactive; Kir21 block: -4.2*; TRPC6 inh: inactive

What do the screens show for `COc1ccc(O)c(CN2CCC(n3nccc3NC(=O)C3CCCC3)CC2)c1`?
TRPC4 PAM: inactive; TRPC4 inh: inactive; TRPC4 agonist: inactive; TRPC6 activator: inactive; Kir21 block: -1.6; TRPC6 inh: inactive

How did CC(C)(C)OC(=O)N1CCN(c2ccc(NC(=O)c3ccco3)cc2)CC1 do in these assays?
TRPC4 PAM: inactive; TRPC4 inh: inactive; TRPC4 agonist: inactive; TRPC6 activator: inactive; Kir21 block: 1.4; TRPC6 inh: inactive

What do the screens show for `Cc1ccc(C)c(S(=O)(=O)N2CCCCC2CCNC(=O)C(=O)NCCc2ccco2)c1` (stereo unspecified)?
TRPC4 PAM: inactive; TRPC4 inh: inactive; TRPC4 agonist: inactive; TRPC6 activator: inactive; Kir21 block: 0.29; TRPC6 inh: inactive

What do the screens show for `CCc1c(C(=O)N2CCCN(C)CC2)csc1C`?
TRPC4 PAM: inactive; TRPC4 inh: -6*; TRPC4 agonist: inactive; TRPC6 activator: inactive; Kir21 block: -1.1; TRPC6 inh: inactive

Results for CCN(CC)S(=O)(=O)c1ccc(NC(=O)Cn2c(=O)oc3ccccc32)cc1 ?
TRPC4 PAM: inactive; TRPC4 inh: -6*; TRPC4 agonist: inactive; TRPC6 activator: inactive; Kir21 block: 0.95; TRPC6 inh: inactive
